Measurements: ChEMBL document CHEMBL4811275, “Iodinated 1,2-diacylhydrazines, benzohydrazide-hydrazones and their analogues as dual antimicrobial and cytotoxic agents” (Bioorg Med Chem, 2021)
≈ marks a conversion by molar mass, not a printed value.

How the values were obtained:
Staphylococcus aureus [1] = assay: Antibacterial activity against Staphylococcus aureus ATCC 29213 assessed as reduction in bacterial growth incubated for 24 hrs by broth microdilution method; format: functional
Procedure, shortened: (§1)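 Cation-adjusted Mueller-Hinton broth microdilution per EUCAST, modified; compounds from DMSO stocks, final DMSO ≤1% v/v; scale starting from 0.49 µM. Static incubation at 35 ± 2 °C, dark, humidified, read at 24 and 48 h. MIC = lowest concentration with no visible growth by eye; duplicates, parallel readings within one dilution step; growth and medium/DMSO controls included.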

Staphylococcus aureus [2] = assay: Antibacterial activity against Staphylococcus aureus ATCC 29213 assessed as reduction in bacterial growth incubated for 48 hrs by broth microdilution method; format: functional; procedure, shortened: as §1
Staphylococcus aureus [3] = assay: Antibacterial activity against methicillin-resistant Staphylococcus aureus ATCC 43300 assessed as reduction in bacterial growth incubated for 24 hrs by broth microdilution method; format: functional
Procedure, shortened: (§2)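 EUCAST-based broth microdilution in cation-adjusted Mueller-Hinton broth. DMSO stocks, final DMSO ≤1% v/v, concentration scale starting from 0.49 µM. Static incubation at 35 ± 2 °C, dark and humidified. Run in duplicate, accepted only if parallel MICs differ by at most one dilution step. MIC is the lowest concentration with no visible growth by naked eye.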

Staphylococcus aureus [4] = assay: Antibacterial activity against methicillin-resistant Staphylococcus aureus ATCC 43300 assessed as reduction in bacterial growth incubated for 48 hrs by broth microdilution method; format: functional; procedure, shortened: as §2
[5] = tested on: Staphylococcus epidermidis; assay: Antibacterial activity against Staphylococcus epidermidis ATCC 12228 assessed as reduction in bacterial growth incubated for 24 hrs by broth microdilution method; format: functional; procedure, shortened: as §1
[6] = tested on: Staphylococcus epidermidis; assay: Antibacterial activity against Staphylococcus epidermidis ATCC 12228 assessed as reduction in bacterial growth incubated for 48 hrs by broth microdilution method; format: functional; procedure, shortened: as §1
Enterococcus faecalis [7] = assay: Antibacterial activity against Enterococcus faecalis ATCC 29212 assessed as reduction in bacterial growth incubated for 24 hrs by broth microdilution method; format: functional; procedure, shortened: as §1
Enterococcus faecalis [8] = assay: Antibacterial activity against Enterococcus faecalis ATCC 29212 assessed as reduction in bacterial growth incubated for 48 hrs by broth microdilution method; format: functional; procedure, shortened: as §1
Escherichia coli [9] = assay: Antibacterial activity against Escherichia coli ATCC 25922 assessed as reduction in bacterial growth incubated for 24 hrs by broth microdilution method; format: functional; procedure, shortened: as §1
Escherichia coli [10] = assay: Antibacterial activity against Escherichia coli ATCC 25922 assessed as reduction in bacterial growth incubated for 48 hrs by broth microdilution method; format: functional; procedure, shortened: as §1
HepG2 = assay: Cytotoxicity against human HepG2 cells assessed as reduction in cell viability incubated for 24 hrs by cell-titer 96 aqueous one solution cell proliferation assay; format: functional, cell-based; settings: HepG2, 24 h
HK-2 = assay: Cytotoxicity against human HK-2 cells assessed as reduction in cell viability incubated for 24 hrs by cell-titer 96 aqueous one solution cell proliferation assay; format: cell-based; settings: HK-2, 24 h

| Compound | MIC (Staphylococcus aureus [1]) | MIC (Staphylococcus aureus [2]) | MIC (Staphylococcus aureus [3]) | MIC (Staphylococcus aureus [4]) | MIC [5] | MIC [6] | MIC (Enterococcus faecalis [7]) | MIC (Enterococcus faecalis [8]) | MIC (Escherichia coli [9]) | MIC (Escherichia coli [10]) | IC50 (HepG2) | IC50 (HK-2) |
| --- | --- | --- | --- | --- | --- | --- | --- | --- | --- | --- | --- | --- |
| O=C(N/N=C/c1cc(I)c(O)c(I)c1)c1ccc(C(F)(F)F)cc1 | 125 µM (≈ 70 µg/mL) | 500 µM (≈ 280 µg/mL) | 500 µM (≈ 280 µg/mL) | 500 µM (≈ 280 µg/mL) | 500 µM (≈ 280 µg/mL) | 500 µM (≈ 280 µg/mL) | 500 µM (≈ 280 µg/mL) | 500 µM (≈ 280 µg/mL) | > 500 µM | > 500 µM | 57.4 µM | – |
| Cc1ccc(C(=O)N/N=C/c2cc(I)c(O)c(I)c2)cc1 | 250 µM (≈ 127 µg/mL) | 500 µM (≈ 253 µg/mL) | > 500 µM | > 500 µM | > 500 µM | > 500 µM | > 500 µM | > 500 µM | > 500 µM | > 500 µM | > 100 µM | – |
| O=C(NNC(=O)c1cc(I)cc(I)c1O)c1ccc(Cl)cc1 | 62.5 µM (≈ 33.9 µg/mL) | 62.5 µM (≈ 33.9 µg/mL) | 62.5 µM (≈ 33.9 µg/mL) | 62.5 µM (≈ 33.9 µg/mL) | 31.2 µM (≈ 17 µg/mL) | 62.5 µM (≈ 33.9 µg/mL) | 125 µM (≈ 67.8 µg/mL) | 125 µM (≈ 67.8 µg/mL) | > 500 µM | > 500 µM | 48.6 µM | – |
| O=C(N/N=C/c1cc(I)c(O)c(I)c1)c1ccc(F)cc1 | 125 µM (≈ 63.8 µg/mL) | 500 µM (≈ 255 µg/mL) | 500 µM (≈ 255 µg/mL) | > 500 µM | > 500 µM | > 500 µM | > 500 µM | > 500 µM | > 500 µM | > 500 µM | 117 µM | – |
| O=C(NNC(=O)c1cc(I)cc(I)c1O)c1ccc([N+](=O)[O-])cc1 | – | – | – | – | – | – | – | – | – | – | 159 µM | – |
| O=C(N/N=C/c1cc(I)cc(I)c1O)c1ccc(Br)cc1 | 62.5 µM (≈ 35.7 µg/mL) | 62.5 µM (≈ 35.7 µg/mL) | 62.5 µM (≈ 35.7 µg/mL) | 125 µM (≈ 71.4 µg/mL) | 62.5 µM (≈ 35.7 µg/mL) | 125 µM (≈ 71.4 µg/mL) | 250 µM (≈ 143 µg/mL) | 250 µM (≈ 143 µg/mL) | > 250 µM | > 250 µM | 22.3 µM | – |
| COc1ccc(C(=O)NNC(=O)c2cc(I)cc(I)c2O)cc1 | 500 µM (≈ 269 µg/mL) | > 500 µM | 500 µM (≈ 269 µg/mL) | > 500 µM | 500 µM (≈ 269 µg/mL) | > 500 µM | 500 µM (≈ 269 µg/mL) | > 500 µM | > 500 µM | > 500 µM | 132 µM | – |
| O=C(N/N=C/c1cc(I)c(O)c(I)c1)c1ccccc1 | 250 µM (≈ 123 µg/mL) | 250 µM (≈ 123 µg/mL) | 500 µM (≈ 246 µg/mL) | > 500 µM | > 500 µM | > 500 µM | > 500 µM | > 500 µM | > 500 µM | > 500 µM | 191 µM | – |
| O=C(N/N=C/c1cc(I)c(O)c(I)c1)c1ccc(Br)cc1 | > 500 µM | > 500 µM | > 500 µM | > 500 µM | > 500 µM | > 500 µM | > 500 µM | > 500 µM | > 500 µM | > 500 µM | > 50 µM | – |
| O=C(N/N=C/c1cc(I)c(O)c(I)c1)c1ccc(Cl)cc1 | > 500 µM | > 500 µM | > 500 µM | > 500 µM | > 500 µM | > 500 µM | > 500 µM | > 500 µM | > 500 µM | > 500 µM | > 100 µM | – |
| COc1ccc(C(=O)N/N=C/c2cc(I)c(O)c(I)c2)cc1 | 500 µM (≈ 261 µg/mL) | 500 µM (≈ 261 µg/mL) | > 500 µM | > 500 µM | > 500 µM | > 500 µM | > 500 µM | > 500 µM | > 500 µM | > 500 µM | > 100 µM | – |
| O=C(NNC(=O)c1cc(I)cc(I)c1O)c1ccc(C(F)(F)F)cc1 | – | – | – | – | – | – | – | – | – | – | 167 µM | – |
| O=C(N/N=C/c1cc(I)cc(I)c1O)c1ccc(I)cc1 | > 125 µM | > 125 µM | > 125 µM | > 125 µM | > 125 µM | > 125 µM | > 125 µM | > 125 µM | > 125 µM | > 125 µM | 31.8 µM | – |
| O=C(NNC(=O)c1cc(I)cc(I)c1O)c1ccc(I)cc1 | 250 µM (≈ 158 µg/mL) | 250 µM (≈ 158 µg/mL) | 125 µM (≈ 79.2 µg/mL) | 250 µM (≈ 158 µg/mL) | 62.5 µM (≈ 39.6 µg/mL) | 125 µM (≈ 79.2 µg/mL) | 125 µM (≈ 79.2 µg/mL) | 250 µM (≈ 158 µg/mL) | > 250 µM | > 250 µM | 25.1 µM | > 100 µM |
